Test results taken from ChEMBL document CHEMBL3745687, “Synthesis and Biological Activity of 2-Methylene Analogues of Calcitriol and Related Compounds” (2015).
Active and inactive are the calls of the source. The calls are words filed in the database; no cut-off is given here.

How the values were obtained:
[1] = biological target: T1, Vitamin D3 receptor (Rattus norvegicus) (UniProt P13053); assay: Ratio of 1alpha,25-dihydroxyvitamin D3 ED50 to compound ED50 for VDR-mediated 24-hydroxylase gene expression in rat ROS 17/2.8 cells after 16 hrs by luciferase reprter assay; assay type: cell-based
T1 sequence (whole entry): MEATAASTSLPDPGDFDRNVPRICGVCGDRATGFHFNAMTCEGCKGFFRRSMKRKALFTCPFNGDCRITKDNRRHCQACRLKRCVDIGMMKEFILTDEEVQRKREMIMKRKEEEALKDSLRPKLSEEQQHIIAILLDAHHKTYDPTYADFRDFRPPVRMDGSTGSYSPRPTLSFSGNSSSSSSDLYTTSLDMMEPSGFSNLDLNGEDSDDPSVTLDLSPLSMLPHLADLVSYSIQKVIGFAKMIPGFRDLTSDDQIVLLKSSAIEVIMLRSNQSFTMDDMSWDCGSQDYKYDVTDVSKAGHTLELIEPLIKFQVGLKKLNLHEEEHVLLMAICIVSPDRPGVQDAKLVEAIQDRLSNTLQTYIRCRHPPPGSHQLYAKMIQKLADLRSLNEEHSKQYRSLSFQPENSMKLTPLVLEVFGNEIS
Procedure, shortened: (§1)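 Rat osteosarcoma cells stably transfected with a 24-hydroxylase gene reporter plasmid; luciferase activity read across a dose range. ED50 is the concentration raising luciferase activity by 50%, taken from dose–response curves. Ratio line reports 1α,25-(OH)2D3 ED50 divided by analogue ED50.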

HL-60 = assay: Ratio of 1alpha,25-dihydroxyvitamin D3 ED50 to compound ED50 for induction of human HL60 promyelocytes differentiation to monocytes after 4 days by NBT reduction assay; assay type: functional
Procedure, shortened: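 HL-60 promyelocyte-to-monocyte differentiation scored as percentage of cells reducing nitro blue tetrazolium. Run in duplicate, repeated twice. ED50, the concentration giving 50% maturation, taken from dose–response curves; expressed as the average ratio of 1α,25-(OH)2D3 ED50 to analogue ED50.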

[2] = biological target: T1, Vitamin D3 receptor (Rattus norvegicus); assay: Ratio of 1alpha,25-dihydroxyvitamin D3 Ki to compound Ki for full length recombinant rat vitamin D receptor by scintillation counting analysis
Procedure, shortened: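 Competitive binding against radiolabeled 1α,25-(OH)2D3 at 1 nM, with Kd of 0.2 nM used in Ki derivation from dose–response curves. Duplicate runs on two separate occasions. Reported as the average ratio of 1α,25-(OH)2D3 Ki to analogue Ki.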

Rattus norvegicus [3] = assay: Effect on intestinal calcium transport in weanling Sprague-Dawley rat assessed as increase in ratio of serosal to mucosal calcium level at 7020 pmol/day administered as 4 consecutive daily doses measured 24 hrs after last dose relative to control; assay type: functional
Procedure, shortened: (§2)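 Same rats, on 0.47% Ca diet for 1 week, then 0.02% Ca for 2 weeks. Four intraperitoneal doses about 24 h apart were given during the last week. 24 h after the final dose, the first 10 cm of intestine was taken for calcium transport measurement by the everted gut sac method.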

Rattus norvegicus [4] = assay: Effect on bone calcium mobilization in weanling Sprague-Dawley rat assessed as serum calcium level at 2340 pmol/day administered as 4 consecutive daily doses measured 24 hrs after last dose relative to control; assay type: functional
Procedure, shortened: (§3)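 Rats switched to a 0.47% Ca diet for 1 week, then 0.02% Ca diet for 2 weeks. Dosing started in the final week on the 0.02% Ca diet: four consecutive intraperitoneal doses about 24 h apart. Blood taken from the severed neck 24 h after the last dose. Serum calcium measured as the index of bone calcium mobilization.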

Rattus norvegicus [5] = assay: Effect on intestinal calcium transport in weanling Sprague-Dawley rat assessed as increase in ratio of serosal to mucosal calcium level at 780 pmol/day administered as 4 consecutive daily doses measured 24 hrs after last dose relative to control; assay type: functional; procedure, shortened: as §2
Rattus norvegicus [6] = assay: Effect on intestinal calcium transport in weanling Sprague-Dawley rat assessed as increase in ratio of serosal to mucosal calcium level at 2340 pmol/day administered as 4 consecutive daily doses measured 24 hrs after last dose relative to control; assay type: functional; procedure, shortened: as §2
Rattus norvegicus [7] = assay: Effect on bone calcium mobilization in weanling Sprague-Dawley rat assessed as serum calcium level at 780 pmol/day administered as 4 consecutive daily doses measured 24 hrs after last dose relative to control; assay type: functional; procedure, shortened: as §3
Rattus norvegicus [8] = assay: Effect on intestinal calcium transport in weanling Sprague-Dawley rat assessed as increase in ratio of serosal to mucosal calcium level at 32 pmol/day administered as 4 consecutive daily doses measured 24 hrs after last dose relative to control; assay type: functional; procedure, shortened: as §2
Rattus norvegicus [9] = assay: Effect on intestinal calcium transport in weanling Sprague-Dawley rat assessed as increase in ratio of serosal to mucosal calcium level at 87 pmol/day administered as 4 consecutive daily doses measured 24 hrs after last dose relative to control; assay type: functional; procedure, shortened: as §2
Rattus norvegicus [10] = assay: Effect on bone calcium mobilization in weanling Sprague-Dawley rat assessed as serum calcium level at 7020 pmol/day administered as 4 consecutive daily doses measured 24 hrs after last dose relative to control; assay type: functional; procedure, shortened: as §3
Rattus norvegicus [11] = assay: Effect on bone calcium mobilization in weanling Sprague-Dawley rat assessed as serum calcium level at 32 pmol/day administered as 4 consecutive daily doses measured 24 hrs after last dose relative to control; assay type: functional; procedure, shortened: as §3
Rattus norvegicus [12] = assay: Effect on bone calcium mobilization in weanling Sprague-Dawley rat assessed as serum calcium level at 87 pmol/day administered as 4 consecutive daily doses measured 24 hrs after last dose relative to control; assay type: functional; procedure, shortened: as §3
[13] = biological target: T1, Vitamin D3 receptor (Rattus norvegicus); assay: Induction of VDR transcriptional activity assessed as activation of 24-hydroxylase gene expression in rat ROS 17/2.8 cells after 16 hrs by luciferase reprter assay; assay type: cell-based; procedure, shortened: as §1
Rattus norvegicus [14] = assay: Effect on bone calcium mobilization in weanling Sprague-Dawley rat assessed as serum calcium level at 16 pmol/day administered as 4 consecutive daily doses measured 24 hrs after last dose relative to control; assay type: functional; procedure, shortened: as §3
Rattus norvegicus [15] = assay: Effect on bone calcium mobilization in weanling Sprague-Dawley rat assessed as serum calcium level at 260 pmol/day administered as 4 consecutive daily doses measured 24 hrs after last dose relative to control; assay type: functional; procedure, shortened: as §3
Rattus norvegicus [16] = assay: Effect on intestinal calcium transport in weanling Sprague-Dawley rat assessed as increase in ratio of serosal to mucosal calcium level at 260 pmol/day administered as 4 consecutive daily doses measured 24 hrs after last dose relative to control; assay type: functional; procedure, shortened: as §2
Rattus norvegicus [17] = assay: Effect on intestinal calcium transport in weanling Sprague-Dawley rat assessed as increase in ratio of serosal to mucosal calcium level at 16 pmol/day administered as 4 consecutive daily doses measured 24 hrs after last dose relative to control; assay type: functional; procedure, shortened: as §2

| Compound | Ratio ED50 [1] | Ratio ED50 (HL-60) | Ratio Ki [2] | Ratio (Rattus norvegicus [3]) | Activity (Rattus norvegicus [4]) [mg/dL] | Ratio (Rattus norvegicus [5]) | Ratio (Rattus norvegicus [6]) | Activity (Rattus norvegicus [7]) [mg/dL] | Ratio (Rattus norvegicus [8]) | Ratio (Rattus norvegicus [9]) | Activity (Rattus norvegicus [10]) [mg/dL] | Activity (Rattus norvegicus [11]) [mg/dL] | Activity (Rattus norvegicus [12]) [mg/dL] | Activity [13] | Activity (Rattus norvegicus [14]) [mg/dL] | Activity (Rattus norvegicus [15]) [mg/dL] | Ratio (Rattus norvegicus [16]) | Ratio (Rattus norvegicus [17]) |
| --- | --- | --- | --- | --- | --- | --- | --- | --- | --- | --- | --- | --- | --- | --- | --- | --- | --- | --- |
| C=C1[C@H](O)CC(=C/C=C2\CCC[C@]3(C)[C@@H]([C@@H](C)CCCC(C)(C)O)CC[C@@H]23)C[C@H]1O [DP001] | 29 | 25 | 1 | – | – | – | – | – | – | – | – | – | – | – | – | – | – | – |
| C=C1/C(=C/C=C2\CCC[C@]3(C)[C@@H]([C@H](C)CCCC(C)(C)O)CC[C@@H]23)C[C@@H](O)C(=C)[C@@H]1O | 1 | 0.4 | 2.5 | 3.2 | 2.2 | 1.2 | 3 | 1.3 | 2.3 | 2.1 | 2.2 | 0.3 | 0.5 | – | – | – | – | – |
| C=C1/C(=C\C=C2/CCC[C@]3(C)[C@@H]([C@H](C)CCCC(C)C)CC[C@@H]23)C[C@@H](O)C(=C)[C@@H]1O | 0.07 | 0.07 | 0.01 | 6 | – | 5.8 | – | 3.8 | – | 4.6 | 6 | – | 0.9 | Dose-dependent effect | – | – | – | – |
| C=C1/C(=C\C=C2/CCC[C@]3(C)[C@@H]([C@@H](C)CCCC(C)(C)O)CC[C@@H]23)C[C@@H](O)C(=C)[C@@H]1O | 10 | 29 | 1.1 | 7.3 | – | 9.3 | – | 5.9 | 5 | 5.4 | 6 | 1.1 | 2.8 | Active | 0.7 | 3.4 | 5 | 3 |
| C=C1/C(=C\C=C2/CCC[C@]3(C)[C@@H]([C@H](C)CCCC(C)(C)O)CC[C@@H]23)C[C@@H](O)C(=C)[C@@H]1O | 1 | 0.7 | 1.4 | 9.2 | – | 5.2 | – | 5 | 2.4 | 5.1 | 7.3 | 1.4 | 2.2 | – | – | – | – | – |
| C=C1/C(=C\C=C2/CCC[C@]3(C)[C@@H]([C@H](C)CCCC(C)(C)O)CC[C@@H]23)C[C@@H](O)C[C@@H]1O [CALCITRIOL] | – | – | – | – | – | 1.9 | – | 2.1 | – | 3.1 | – | – | 0.3 | Active | – | – | – | – |
| C=C1/C(=C/C=C2\CCC[C@]3(C)[C@@H]([C@@H](C)CCCC(C)(C)O)CC[C@@H]23)C[C@@H](O)C(=C)[C@@H]1O | 5 | 20 | 1.1 | – | – | 4.5 | – | 4 | 0.9 | 2.9 | – | 0 | 0.6 | Active | – | 1.2 | 2.6 | – |
| C=C1/C(=C\C=C2/CCC[C@]3(C)[C@@H]([C@@H](C)CCCC(C)C)CC[C@@H]23)C[C@@H](O)C(=C)[C@@H]1O | 0.07 | 0.7 | 0.01 | – | – | – | – | 3.3 | – | – | 4.8 | – | 0.4 | Dose-dependent effect | – | – | – | – |
